One compound from paper PMC12671527 (Research in Pharmaceutical Sciences, 2025) can be followed below.

Usually MIC stands for the lowest concentration found to suppress growth. A high value points to a need for much substance.

≈ marks a conversion by molar mass, not a printed value. Where only a bound is given, the exact number is not on record here.

Common to all, as to format: cell-based
Assay [1] relates to Klebsiella pneumoniae ATCC 2814. As to the kind of experiment: MIC and MBC, broth microdilution. The following applies: ATCC2814, 18 h. An outline of the steps:
(§1)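 Broth microdilution per CLSI. Isolates were revived from glycerol stocks, grown overnight in Mueller-Hinton broth and diluted to 10^6 CFU/mL, then mixed with equal volumes of serially diluted test compound, six wells per concentration. Plates ran 18 h at 37 °C with growth read at OD 570 nm; MIC was the lowest inhibiting concentration. MBC: clear wells streaked on agar for 24 h, 99.9% kill. Triplicate experiments. SI = MDCK IC50/MIC.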
Background: In broth dilution the organism is exposed to a series of concentrations in liquid medium.

The test system of assay [2] is Staphylococcus epidermidis ATCC 700565. The assay is described as follows: MIC and MBC, broth microdilution. The following applies: ATCC700565, 18 h. A digest of the protocol:
as §1

The subject of assay [3] is Acinetobacter baumannii ATCC 1799. The assay is described as follows: MIC and MBC, broth microdilution. The following applies: ATCC1799, 18 h. A digest of the protocol:
as §1

Assay [4] has as its system Pseudomonas aeruginosa ATCC 3197. The assay is described as follows: Synergistic studies, broth microdilution checkerboard. The following applies: levofloxacin combined with UP5, checkerboard, first no-growth well, triplicate.
The test system of assay [5] is Enterococcus faecium ATCC 2316. As to the kind of experiment: Synergistic studies, broth microdilution checkerboard. As to conditions: levofloxacin combined with UP5, checkerboard, first no-growth well, triplicate. An outline of the steps:
(§2)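 Checkerboard broth microdilution in Mueller-Hinton broth. Each well held graded concentrations of the peptide and levofloxacin in crossed combination, plus inoculum at 10^6 CFU/mL before mixing. Plates ran 18 h at 37 °C with growth read at OD 570 nm. Combination MICs were determined in triplicate. FIC = sum of combined/alone MIC ratios, with 100 µM used as the denominator when the solo MIC exceeded 100 µM.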

Assay [6] concerns Enterococcus faecium ATCC 2316. As to the kind of experiment: MIC and MBC, broth microdilution. The following applies: ATCC2316, 18 h. A digest of the protocol: as §1
Assay [7] has as its system Acinetobacter baumannii ATCC 1799. The assay is described as follows: Synergistic studies, broth microdilution checkerboard. As to conditions: levofloxacin combined with UP5, checkerboard, first no-growth well, triplicate. A digest of the protocol:
as §2

In assay [8] the test system is Pseudomonas aeruginosa ATCC 3197. The assay is described as follows: MIC and MBC, broth microdilution. The following applies: ATCC3197, 18 h. A digest of the protocol:
as §1

The subject of assay [9] is Klebsiella pneumoniae ATCC 2814. The assay is described as follows: Synergistic studies, broth microdilution checkerboard. The following applies: levofloxacin combined with UP5, checkerboard, first no-growth well, triplicate. A digest of the protocol:
as §2

The test system of assay [10] is Staphylococcus epidermidis ATCC 700565. Described as above. The following applies: levofloxacin combined with UP5, checkerboard, first no-growth well, triplicate. An outline of the steps: as §2
Assay [11] concerns Staphylococcus aureus ATCC BAA-44. Described as above. As to conditions: levofloxacin combined with UP5, checkerboard, first no-growth well, triplicate. A digest of the protocol: as §2

On to `C[C@H]1COc2c(N3CCN(C)CC3)c(F)cc3c(=O)c(C(=O)O)cn1c23` [Levofloxacin, levofloxacin], for which the minimum inhibitory concentration (MIC) in assay [1] is > 100 µM; in [2], 25 µM (≈ 9.03 µg/mL); in [3], > 100 µM; in [6] it was 50 µM (≈ 18.1 µg/mL); in [8], 25 µM (≈ 9.03 µg/mL). For the same compound, the “MIC in combination, Levofloxacin” value in assay [4] was 12.5 µM; in assay [5] it was 12.5 µM; in [7], 12.5 µM; in [9] it was 25 µM; in assay [10] it was 6.25 µM; in [11] it was 12.5 µM.
